# Assays:
# Assay type in all cases: functional
# Staphylococcus aureus [1] = assay: Antibacterial activity against erythromycin-susceptible Staphylococcus aureus ATCC 25923 by broth microdilution method
# Procedure, shortened: (§1)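 Broth microdilution MIC following the NCCL-recommended method. Panel of sensitive and resistant Gram-positive strains: S. pyogenes S2 (erythromycin-susceptible clinical isolate), S. aureus ATCC25923 and S. pneumoniae ATCC49619 (erythromycin-susceptible). Azithromycin and clarithromycin were run alongside as references.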
# Streptococcus pneumoniae [2] = assay: Antibacterial activity against erythromycin-susceptible Streptococcus pneumoniae ATCC 49619 by broth microdilution method; procedure, shortened: as §1
# Streptococcus pyogenes [3] = assay: Antibacterial activity against clinically isolated erythromycin-susceptible Streptococcus pyogenes S2 by broth microdilution method; procedure, shortened: as §1
# Staphylococcus aureus [4] = assay: Antibacterial activity against clinically isolated penicillin-resistant Staphylococcus aureus by broth microdilution method
# Procedure, shortened: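 Clinical penicillin-resistant S. aureus isolate, not further characterized, tested in a Gram-positive panel. MIC was measured by broth microdilution following NCCL recommendations, with azithromycin and clarithromycin as references.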
# Staphylococcus aureus [5] = assay: Antibacterial activity against methicillin-susceptible Staphylococcus aureus ATCC 29213 by broth microdilution method
# Procedure, shortened: (§2)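 MICs measured in vitro by broth microdilution following NCCL recommendations, against a Gram-positive panel of sensitive and resistant strains. Azithromycin and clarithromycin were tested alongside as references.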
# Streptococcus pneumoniae [6] = assay: Antibacterial activity against erythromycin-resistant Streptococcus pneumoniae B1 expressing ermB gene by broth microdilution method; procedure, shortened: as §2
# Streptococcus pneumoniae [7] = assay: Antibacterial activity against erythromycin-resistant Streptococcus pneumoniae A22072 expressing mefA gene by broth microdilution method; procedure, shortened: as §2
# Streptococcus pneumoniae [8] = assay: Antibacterial activity against erythromycin-resistant Streptococcus pneumoniae AB11 expressing ermB and mefA genes by broth microdilution method; procedure, shortened: as §2
# Streptococcus pyogenes [9] = assay: Antibacterial activity against clinically isolated erythromycin-resistant Streptococcus pyogenes R2 by broth microdilution method; procedure, shortened: as §2
Structure (SMILES),MIC (Staphylococcus aureus [1]),MIC (Streptococcus pneumoniae [2]),MIC (Streptococcus pyogenes [3]),MIC (Staphylococcus aureus [4]),MIC (Staphylococcus aureus [5]),MIC (Streptococcus pneumoniae [6]),MIC (Streptococcus pneumoniae [7]),MIC (Streptococcus pneumoniae [8]),MIC (Streptococcus pyogenes [9])
CC[C@H]1OC(=O)[C@@H](C)[C@H](O[C@H]2C[C@@](C)(OC)[C@@H](OC(=O)NNC(=O)/C=C/c3ccccc3F)[C@H](C)O2)[C@@H](C)[C@H](O[C@H]2O[C@@H](C)C[C@@H](N(C)C)[C@@H]2O)[C@@](C)(O)C[C@H](C)CN(C)[C@@H](C)[C@@H]2OC(=O)O[C@@]12C,4 mg/L,8 mg/L,0.25 mg/L,16 mg/L,8 mg/L,16 mg/L,2 mg/L,32 mg/L,64 mg/L
CC[C@H]1OC(=O)[C@@H](C)[C@H](O[C@H]2C[C@@](C)(OC)[C@@H](OC(=O)NNC(=O)/C=C/c3ccc(Cl)cc3)[C@H](C)O2)[C@@H](C)[C@H](O[C@H]2O[C@@H](C)C[C@@H](N(C)C)[C@@H]2O)[C@@](C)(O)C[C@H](C)CN(C)[C@@H](C)[C@@H]2OC(=O)O[C@@]12C,8 mg/L,4 mg/L,1 mg/L,8 mg/L,8 mg/L,8 mg/L,0.5 mg/L,8 mg/L,32 mg/L
CC[C@H]1OC(=O)[C@@H](C)[C@H](O[C@H]2C[C@@](C)(OC)[C@@H](OC(=O)NNC(=O)/C=C/c3ccc(Br)cc3)[C@H](C)O2)[C@@H](C)[C@H](O[C@H]2O[C@@H](C)C[C@@H](N(C)C)[C@@H]2O)[C@@](C)(O)C[C@H](C)CN(C)[C@@H](C)[C@@H]2OC(=O)O[C@@]12C,4 mg/L,4 mg/L,1 mg/L,8 mg/L,4 mg/L,8 mg/L,0.25 mg/L,4 mg/L,16 mg/L
CC[C@H]1OC(=O)[C@@H](C)[C@H](O[C@H]2C[C@@](C)(OC)[C@@H](OC(=O)NNC(=O)/C=C/c3ccc(OC)c(OC)c3)[C@H](C)O2)[C@@H](C)[C@H](O[C@H]2O[C@@H](C)C[C@@H](N(C)C)[C@@H]2O)[C@@](C)(O)C[C@H](C)CN(C)[C@@H](C)[C@@H]2OC(=O)O[C@@]12C,8 mg/L,2 mg/L,0.5 mg/L,8 mg/L,16 mg/L,32 mg/L,0.5 mg/L,8 mg/L,64 mg/L
CC[C@@H]1OC(=O)[C@H](C)[C@@H](O[C@H]2C[C@@](C)(OC)[C@@H](OC(=O)NNC(=O)/C=C/c3ccco3)[C@H](C)O2)[C@@H](C)[C@@H](O[C@@H]2O[C@H](C)C[C@H](N(C)C)[C@H]2O)[C@](C)(O)C[C@@H](C)CN(C)[C@H](C)[C@@H](OC(=O)NCc2ccccc2)[C@]1(C)O,1 mg/L,0.12 mg/L,0.25 mg/L,1 mg/L,4 mg/L,4 mg/L,0.12 mg/L,8 mg/L,64 mg/L
CC[C@H]1OC(=O)[C@@H](C)[C@H](O[C@H]2C[C@@](C)(OC)[C@@H](OC(=O)NNC(=O)/C=C/c3ccccc3OC)[C@H](C)O2)[C@@H](C)[C@H](O[C@H]2O[C@@H](C)C[C@@H](N(C)C)[C@@H]2O)[C@@](C)(O)C[C@H](C)CN(C)[C@@H](C)[C@@H]2OC(=O)O[C@@]12C,2 mg/L,4 mg/L,8 mg/L,8 mg/L,4 mg/L,4 mg/L,0.25 mg/L,2 mg/L,64 mg/L
CC[C@H]1OC(=O)[C@@H](C)[C@H](O[C@H]2C[C@@](C)(OC)[C@@H](OC(=O)NNC(=O)/C=C/c3ccc(F)cc3)[C@H](C)O2)[C@@H](C)[C@H](O[C@H]2O[C@@H](C)C[C@@H](N(C)C)[C@@H]2O)[C@@](C)(O)C[C@H](C)CN(C)[C@@H](C)[C@@H]2OC(=O)O[C@@]12C,2 mg/L,16 mg/L,0.5 mg/L,16 mg/L,8 mg/L,64 mg/L,2 mg/L,16 mg/L,64 mg/L
CC[C@H]1OC(=O)[C@@H](C)[C@H](O[C@H]2C[C@@](C)(OC)[C@@H](OC(=O)NNC(=O)/C=C/c3cc(OC)c(OC)c(OC)c3)[C@H](C)O2)[C@@H](C)[C@H](O[C@H]2O[C@@H](C)C[C@@H](N(C)C)[C@@H]2O)[C@@](C)(O)C[C@H](C)CN(C)[C@@H](C)[C@@H]2OC(=O)O[C@@]12C,8 mg/L,4 mg/L,0.5 mg/L,16 mg/L,16 mg/L,32 mg/L,0.5 mg/L,16 mg/L,64 mg/L
CC[C@H]1OC(=O)[C@@H](C)[C@H](O[C@H]2C[C@@](C)(OC)[C@@H](OC(=O)NNC(=O)/C=C/c3ccc(C#N)cc3)[C@H](C)O2)[C@@H](C)[C@H](O[C@H]2O[C@@H](C)C[C@@H](N(C)C)[C@@H]2O)[C@@](C)(O)C[C@H](C)CN(C)[C@@H](C)[C@@H]2OC(=O)O[C@@]12C,4 mg/L,16 mg/L,0.5 mg/L,8 mg/L,8 mg/L,64 mg/L,2 mg/L,64 mg/L,≥ 128 mg/L
CC[C@H]1OC(=O)[C@@H](C)[C@H](O[C@H]2C[C@@](C)(OC)[C@@H](OC(=O)NNC(=O)/C=C/c3ccco3)[C@H](C)O2)[C@@H](C)[C@H](O[C@H]2O[C@@H](C)C[C@@H](N(C)C)[C@@H]2O)[C@@](C)(O)C[C@H](C)CN(C)[C@@H](C)[C@@H]2OC(=O)O[C@@]12C,2 mg/L,8 mg/L,0.25 mg/L,4 mg/L,8 mg/L,32 mg/L,1 mg/L,16 mg/L,≥ 128 mg/L
CC[C@H]1OC(=O)[C@@H](C)[C@H](O[C@H]2C[C@@](C)(OC)[C@@H](OC(=O)NNC(=O)/C=C/c3ccc([N+](=O)[O-])cc3)[C@H](C)O2)[C@@H](C)[C@H](O[C@H]2O[C@@H](C)C[C@@H](N(C)C)[C@@H]2O)[C@@](C)(O)C[C@H](C)CN(C)[C@@H](C)[C@@H]2OC(=O)O[C@@]12C,2 mg/L,2 mg/L,0.25 mg/L,16 mg/L,8 mg/L,16 mg/L,0.5 mg/L,8 mg/L,≥ 128 mg/L
CC[C@@H]1OC(=O)[C@H](C)[C@@H](O[C@H]2C[C@@](C)(OC)[C@@H](OC(=O)NNC(=O)/C=C/c3ccccc3)[C@H](C)O2)[C@@H](C)[C@@H](O[C@@H]2O[C@H](C)C[C@H](N(C)C)[C@H]2O)[C@](C)(O)C[C@@H](C)CN(C)[C@H](C)[C@@H](OC(=O)NCc2ccccc2)[C@]1(C)O,0.5 mg/L,0.5 mg/L,0.5 mg/L,1 mg/L,1 mg/L,2 mg/L,1 mg/L,4 mg/L,32 mg/L
CC[C@H]1OC(=O)[C@@H](C)[C@H](O[C@H]2C[C@@](C)(OC)[C@@H](OC(=O)NNC(=O)/C=C/c3ccccc3)[C@H](C)O2)[C@@H](C)[C@H](O[C@H]2O[C@@H](C)C[C@@H](N(C)C)[C@@H]2O)[C@@](C)(O)C[C@H](C)CN(C)[C@@H](C)[C@@H]2OC(=O)O[C@@]12C,8 mg/L,2 mg/L,0.25 mg/L,8 mg/L,8 mg/L,8 mg/L,0.25 mg/L,4 mg/L,64 mg/L

# From ChEMBL document CHEMBL3734701, “Synthesis and antibacterial activity of 4″-O-(trans-β-arylacrylamido)carbamoyl azithromycin analogs” (2015)
